# Published values pooled from the literature.
# Compare with care: the assays were run in different laboratories.
SMILES,tested on,assay,test system,setting,endpoint,value
CNC(=O)c1ccc(-c2cnn3ccc(C(=O)N(C)c4ccc(Cl)c(C(=O)OC)c4)cc23)cc1,,,"female C57BL/6 mouse, plasma","oral, 10 mg/kg/day",AUC,9.1 ng·h/mL
COCC1=N[C@@]2(O)[C@H](C(=O)N(C)OC)[C@@H](c3ccccc3)[C@]3(c4ccc(OC)cc4)Oc4cc(OC)cc(OC)c4[C@]23N1,,metabolic stability,"male Sprague-Dawley rat, liver microsomes","1 µM, pH 7.4",half-life,74.7 min
NCCNC(=O)O[C@H]1CCC[C@@]2(C1)OOC1(O2)C2CC3CC(C2)CC1C3 (stereo partly shown),,,"male CD-1 mouse, plasma","intravenous, 3 mg/kg",AUC(0-inf),757 ng·h/mL
C[C@]12CC[C@H]3[C@@H](CCC4=CC(=O)CC[C@@]43C)[C@@H]1CC[C@@H]2O,,metabolic stability,"Sprague-Dawley rat, hepatocytes",1 µM,half-life,2.92 min
C[C@]12CC[C@H]3[C@@H](CC=C4CC(O)CC[C@@]43CO)[C@@H]1CCC2O (stereo partly shown),,metabolic stability,"rat, liver microsomes",,half-life,19.9 min
Cn1nccc1[C@]1(CNC(=O)c2ccc(F)c(F)c2-c2ccc(C(F)(F)F)cc2)NC(=O)NC1=O,,,"male C57BL/6 mouse, plasma","oral, 1 mg/kg",bioavailability,132%
CNC(=O)c1ccc(-c2cnn3ccc(C(=O)N(C)c4ccc(Cl)c(C(=O)O)c4)cc23)cc1,,,"female C57BL/6 mouse, plasma","oral, 10 mg/kg/day",AUC,34 ng·h/mL
COc1cc(Cl)cc2c(=O)n3c(nc12)[C@@H]1CCCN(C)[C@@H]1CC3 (racemic),SH-SY5Y,"cell growth or viability, ATP luminescence",,72 h,CC50,> 20 µM
CN1CCN(S(=O)(=O)c2cc([N+](=O)[O-])ccc2N(CCOS(C)(=O)=O)CCOS(C)(=O)=O)CC1,,,"female SCID mouse, plasma","intraperitoneal, 5 mg/kg",AUC(0-inf),0.5 µM·h
CC(C)C[C@H](NC(=O)[C@H](Cc1ccccc1)NC(=O)[C@H](Cc1ccccc1)NC(=O)Cc1ccc(-c2ccccc2)cc1)C(=O)N[C@@H](CCCCN)C(=O)N[C@@H](CCCNC(=N)N)C(=O)N[C@H](C(=O)N[C@@H](Cc1c[nH]c2ccccc12)C(=O)N[C@@H](CCCCN)C(=O)N[C@@H](CCCNC(=N)N)C(=O)O)C(C)C,,metabolic stability,"rat, liver microsomes",1 µM,half-life,5.12 min
CN1CC[C@H]2c3nc4ccc(Cl)cc4c(=O)n3CC[C@H]21 (racemic),SH-SY5Y,"cell growth or viability, ATP luminescence",,,CC50,> 20 µM
CONC(=O)[C@H]1[C@@H](O)[C@@]2(O)c3c(OC)cc(OC)cc3O[C@@]2(c2ccc(OC)cc2)[C@@H]1c1ccccc1,,metabolic stability,"rat, liver microsomes",,half-life,58.3 min
C=CS(=O)(=O)c1ccc(Nc2nc(OCC3CCCCC3)c3nc[nH]c3n2)cc1,,,"male BALB/c mouse, plasma","intraperitoneal, 20 mg/kg, single dose",AUC(0-t),137 ng·h/mL
